Data: ChEMBL document CHEMBL4152304, “Design, synthesis and anticancer activity of fluorocyclopentenyl-purines and - pyrimidines” (Eur J Med Chem, 2018)

Key:
Format in all cases: functional, cell-based
[1] = tested on: A549; assay: Cytotoxicity against human A549 cells assessed as decrease in cell viability after 72 hrs by SRB assay; conditions: A549, 72 h
Outline: (§1)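 Cells from the Korean Cell Line Bank were grown in RPMI 1640 with 10% FBS and penicillin/streptomycin/amphotericin B at 37 °C under 5% CO2. They were seeded at 5 × 10^4 cells/mL and exposed to a range of compound concentrations for 72 h. Cells were fixed in 10% TCA and stained with 0.4% SRB in 1% acetic acid. Dye was dissolved in 10 mM Tris (pH 10.0) and read at A515. Viability is relative to vehicle; IC50 by nonlinear regression.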

[2] = tested on: HCT-116; assay: Cytotoxicity against human HCT116 cells assessed as decrease in cell viability after 72 hrs by SRB assay; conditions: HCT-116, 72 h; outline: as §1
[3] = tested on: PC-3; assay: Cytotoxicity against human PC3 cells assessed as decrease in cell viability after 72 hrs by SRB assay; conditions: PC-3, 72 h; outline: as §1
[4] = tested on: SK-HEP1; assay: Cytotoxicity against human SKHEP1 cells assessed as decrease in cell viability after 72 hrs by SRB assay; conditions: SK-HEP1, 72 h
Outline: (§2)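 Maintained in DMEM with 10% FBS and penicillin/streptomycin/amphotericin B at 37 °C in humidified 5% CO2; cell lines from the Korean Cell Line Bank. Plated at 5 × 10^4 cells/mL and treated with various concentrations for 72 h. Then 10% TCA fixation, 0.4% SRB staining in 1% acetic acid, solubilisation in 10 mM Tris pH 10.0 and absorbance at 515 nm. Viability is versus vehicle control; IC50 from nonlinear regression.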

[5] = tested on: MDA-MB-231; assay: Cytotoxicity against human MDA-MB-231 cells assessed as decrease in cell viability after 72 hrs by SRB assay; conditions: MDA-MB-231, 72 h; outline: as §2
[6] = tested on: SNU-638; assay: Cytotoxicity against human SNU638 cells assessed as decrease in cell viability after 72 hrs by SRB assay; conditions: SNU-638, 72 h; outline: as §1

SMILES | IC50 [1] [µM] | IC50 [2] [µM] | IC50 [3] [µM] | IC50 [4] [µM] | IC50 [5] [µM] | IC50 [6] [µM]
OCC1=C(F)[C@@H](n2cnc3c(NC4CC4)ncnc32)[C@H](O)[C@@H]1O | > 100 | > 100 | > 100 | > 100 | > 100 | > 100
Nc1nc(=O)n([C@@H]2C(F)=C(CO)[C@@H](O)[C@H]2O)cc1F | > 100 | > 100 | > 100 | > 100 | > 100 | > 100
Nc1nc(O)c2ncn([C@@H]3C(F)=C(CO)[C@@H](O)[C@H]3O)c2n1 | > 100 | > 100 | > 100 | > 100 | > 100 | > 100
Nc1nc(=O)n([C@@H]2C(F)=C(CO)[C@@H](O)[C@H]2O)cc1Br | > 100 | > 100 | > 100 | > 100 | > 100 | > 100
OCC1=C(F)[C@@H](n2cnc3c(O)ncnc32)[C@H](O)[C@@H]1O | > 100 | > 100 | > 100 | > 100 | > 100 | > 100
O=c1nc(O)c(Br)cn1[C@@H]1C(F)=C(CO)[C@@H](O)[C@H]1O | > 100 | 33.1 | 32 | 75 | 44 | 32
O=c1nc(O)c(Cl)cn1[C@@H]1C(F)=C(CO)[C@@H](O)[C@H]1O | > 100 | > 100 | 61.9 | > 100 | > 100 | 86.8
CC(C)OC(=O)[C@H](C)N[P@](=O)(OCC1=C(F)[C@@H](n2cnc3c(N)ncnc32)[C@H](O)[C@@H]1O)Oc1ccccc1 | 18.6 | 4.57 | 10.5 | 24 | 18.4 | 3.05
Nc1nc(=O)n([C@@H]2C(F)=C(CO)[C@@H](O)[C@H]2O)cc1I | > 100 | 99.8 | 82.9 | > 100 | 79.8 | 83.7
Nc1nc(N)c2ncn([C@@H]3C(F)=C(CO)[C@@H](O)[C@H]3O)c2n1 | 85.4 | 21.9 | > 100 | > 100 | 22.8 | 32.2
CNc1ncnc2c1ncn2[C@@H]1C(F)=C(CO)[C@@H](O)[C@H]1O | 2.39 | 2.14 | 15.3 | 2.76 | 8.05 | 2.28
Nc1nc(=O)n([C@@H]2C(F)=C(CO)[C@@H](O)[C@H]2O)cc1Cl | > 100 | > 100 | > 100 | > 100 | > 100 | > 100
O=c1nc(O)c(F)cn1[C@@H]1C(F)=C(CO)[C@@H](O)[C@H]1O | > 100 | 52.3 | 43.7 | 71.6 | 67.7 | 27.8
O=c1nc(O)c(I)cn1[C@@H]1C(F)=C(CO)[C@@H](O)[C@H]1O | > 100 | 84.5 | 46.4 | > 100 | 55.1 | 70.2
Nc1nc(NC2CC2)c2ncn([C@@H]3C(F)=C(CO)[C@@H](O)[C@H]3O)c2n1 | > 100 | > 100 | > 100 | > 100 | > 100 | > 100
Nc1ccn([C@@H]2O[C@H](CO)[C@@H](O)[C@@H]2O)c(=O)n1 [CYTARABINE] | 1.75 | 4.4 | 48.4 | 1.8 | 10.5 | 1.08
Nc1ncnc2c1ncn2[C@@H]1C=C(CO)[C@@H](O)[C@H]1O [NEOPLANOCIN A] | 2.16 | 1.45 | 2.14 | 2.36 | 0.86 | 0.82
